The values below come from ChEMBL document CHEMBL1152227, “Structure-activity relationships of 1,4-dihydropyridines that act as enhancers of the vanilloid receptor 1 (TRPV1)” (Bioorg Med Chem, 2008).

Experiment [1] concerns the target T1, Transient receptor potential cation channel subfamily V member 1 (Homo sapiens, UniProt Q8NER1). Briefly: Agonist-enhancing activity in epsilon-epitope tagged TRPV1 receptor expressed in mouse NIH3T3 cells assessed as capsaicin-induced 45Ca2+ influx at 100 uM by microplate liquid scintillation counter relative to capsaicin alone. The format is functional, cell-based. In short, it runs like this: (§1)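 Stable ε-tagged TRPV1 NIH3T3 cells. Uptake with capsaicin 2 µM, 10 min at 20°C, 0.5 µCi/well 45Ca2+ in Tris-HBSS pH 7.5. Compound up to 100 µM, 2% DMSO, from 5 mM stocks, duplicate wells per concentration. Data normalized to capsaicin-only wells (100%). Variable-slope fit gave EC50 and ΔEmax; compounds too weak to fit were given ΔEmax at the top concentration.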

The target of experiment [2] is T2, Adenosine receptor A3 (Homo sapiens, UniProt P0DMS8).
T2 sequence (P0DMS8 whole entry): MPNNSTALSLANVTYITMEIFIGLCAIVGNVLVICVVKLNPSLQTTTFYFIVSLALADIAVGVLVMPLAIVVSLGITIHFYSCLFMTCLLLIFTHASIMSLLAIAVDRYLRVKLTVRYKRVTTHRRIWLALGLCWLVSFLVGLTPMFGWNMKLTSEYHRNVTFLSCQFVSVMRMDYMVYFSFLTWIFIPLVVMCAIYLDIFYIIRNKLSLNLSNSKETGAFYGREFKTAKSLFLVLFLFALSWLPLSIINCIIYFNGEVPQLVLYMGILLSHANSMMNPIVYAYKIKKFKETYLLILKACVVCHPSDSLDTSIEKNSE
Briefly: Binding affinity to human adenosine A3 receptor.

The target of experiment [3] is T3, Adenosine receptor A3 (Rattus norvegicus) (UniProt P28647).
T3 sequence (whole entry): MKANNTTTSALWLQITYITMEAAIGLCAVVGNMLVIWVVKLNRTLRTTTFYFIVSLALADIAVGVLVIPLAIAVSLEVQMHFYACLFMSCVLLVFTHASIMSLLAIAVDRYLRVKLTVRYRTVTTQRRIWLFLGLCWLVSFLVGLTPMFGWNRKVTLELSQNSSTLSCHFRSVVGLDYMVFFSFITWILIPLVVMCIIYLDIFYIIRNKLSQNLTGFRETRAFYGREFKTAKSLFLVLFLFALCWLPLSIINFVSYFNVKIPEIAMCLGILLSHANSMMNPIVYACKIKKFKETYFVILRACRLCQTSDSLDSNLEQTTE
Description: Binding affinity to rat adenosine A3 receptor.

Experiment [4] addresses T1, Transient receptor potential cation channel subfamily V member 1. Briefly: Agonist activity at epsilon-epitope tagged TRPV1 receptor expressed in mouse NIH3T3 cells assessed as effect on 45Ca2+ influx by microplate liquid scintillation counter. The format is functional, cell-based. In short, it runs like this: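 NIH3T3 cells stably expressing ε-tagged TRPV1 were seeded the day before and grown at 35°C. Test compound given without capsaicin, top concentration 100 µM, 2% DMSO. 45Ca2+ uptake run 10 min at 20°C in Tris-HBSS (pH 7.5) with ascorbate, 10 µM Ca2+ and 0.8 mM Mg2+. Cells were washed, lysed in RIPA and counted by scintillation.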

Experiment [5] addresses Transient receptor potential cation channel subfamily V member 1 (Rattus norvegicus) (UniProt O35433). Description: Agonist activity at TRPV1 receptor in E15 rat primary dorsal root ganglion cells assessed as effect on 45Ca2+ influx by microplate liquid scintillation counter. The format is functional, tissue-based. In short, it runs like this: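 DRGs from E15 rat embryos, enzymatically dissociated, grown 5–6 days at 35°C. Test compound given without capsaicin. 45Ca2+ uptake run 10 min at 20°C in Tris-buffered (pH 7.5) HBSS with 1 mM ascorbate, 10 µM CaCl2 and 0.8 mM MgCl2, with 0.5 µCi/well tracer. Cells were washed, lysed in RIPA and counted by scintillation.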

The target of experiment [6] is T1, Transient receptor potential cation channel subfamily V member 1. Briefly: Agonist-enhancing activity in epsilon-epitope tagged TRPV1 receptor expressed in mouse NIH3T3 cells assessed as capsaicin-induced 45Ca2+ influx by microplate liquid scintillation counter. Type of experiment: functional, cell-based. Put shortly: as §1
In experiment [7] the target is Transient receptor potential cation channel subfamily V member 1 (Rattus norvegicus) (UniProt O35433). Briefly: Agonist-enhancing activity at TRPV1 receptor in E15 rat primary dorsal root ganglion cells assessed as increase in intracellular calcium levels at 10 uM by Fura-4F AM based fluorimetric method relative to capsaicin alone. The format is functional, tissue-based. Put shortly: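 E15 rat DRG neurons on poly-ornithine/laminin coverslips, cultured 4–6 days. Loaded with 2.5 µM Fura-4F AM for 20 min at room temperature and perfused at 0.5 mL/min in pH 7.4 HEPES saline with ascorbate. Exposed 30 s to 200 nM capsaicin ± 10 µM compound, DMSO 0.04% in controls. 340/380 ratio read at 0.5 Hz and normalized to the 2-min baseline. Peak taken as the mean of 10 points, 3 coverslips per condition.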
(In general: A change in cytosolic calcium serves as a functional read-out for many receptors and channels.)

The target is the same in experiment [8]. Description: Agonist-enhancing activity at TRPV1 receptor in E15 rat primary dorsal root ganglion cells assessed as capsaicin-induced 45Ca2+ influx by microplate liquid scintillation counter relative to capsaicin alone. The format is functional, tissue-based. In short, it runs like this: (§2)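 E15 rat DRG cultures grown 5–6 days at 35°C. Uptake with capsaicin ~0.5 µM, 10 min at 20°C, 0.5 µCi/well 45Ca2+ in Tris-HBSS pH 7.5. Compound up to 50 µM, 0.2% DMSO, from 25 mM stocks. Counts normalized to in-plate capsaicin-only wells (100%, 4 wells). Variable-slope sigmoid fit gave EC50, Hill slope and ΔEmax.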

The target is the same in experiment [9]. Briefly: Agonist-enhancing activity at TRPV1 receptor in E15 rat primary dorsal root ganglion cells assessed as capsaicin-induced 45Ca2+ influx by microplate liquid scintillation counter. Type of experiment: functional, tissue-based. Put shortly:
as §2

Active and inactive are the calls of the source. The rule behind the calls is not given here.

Sequence of Transient receptor potential cation channel subfamily V member 1 (Rattus norvegicus) (O35433 whole entry, the tested form may be a part): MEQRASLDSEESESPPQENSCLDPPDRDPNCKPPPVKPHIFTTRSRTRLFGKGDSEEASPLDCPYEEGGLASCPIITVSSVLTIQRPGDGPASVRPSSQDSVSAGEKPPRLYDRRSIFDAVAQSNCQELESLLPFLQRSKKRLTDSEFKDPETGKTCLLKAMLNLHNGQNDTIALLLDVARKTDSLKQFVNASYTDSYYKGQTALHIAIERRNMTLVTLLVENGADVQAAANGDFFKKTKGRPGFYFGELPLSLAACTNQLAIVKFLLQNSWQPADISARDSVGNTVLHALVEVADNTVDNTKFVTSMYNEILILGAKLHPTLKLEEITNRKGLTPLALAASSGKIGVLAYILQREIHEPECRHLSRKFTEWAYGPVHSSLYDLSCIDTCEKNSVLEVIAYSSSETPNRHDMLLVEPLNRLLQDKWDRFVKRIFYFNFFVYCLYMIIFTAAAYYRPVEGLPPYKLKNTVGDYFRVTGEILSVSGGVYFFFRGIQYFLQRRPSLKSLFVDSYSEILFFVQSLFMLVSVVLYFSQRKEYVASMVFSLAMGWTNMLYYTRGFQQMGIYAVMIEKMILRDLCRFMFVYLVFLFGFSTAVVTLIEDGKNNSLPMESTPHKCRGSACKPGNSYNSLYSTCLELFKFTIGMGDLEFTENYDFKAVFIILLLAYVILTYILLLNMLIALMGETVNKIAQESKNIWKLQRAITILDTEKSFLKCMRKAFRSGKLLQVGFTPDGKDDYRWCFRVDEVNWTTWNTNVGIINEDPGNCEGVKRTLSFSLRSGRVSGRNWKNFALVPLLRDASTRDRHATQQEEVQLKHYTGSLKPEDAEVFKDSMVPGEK
T1 sequence (Q8NER1 whole entry): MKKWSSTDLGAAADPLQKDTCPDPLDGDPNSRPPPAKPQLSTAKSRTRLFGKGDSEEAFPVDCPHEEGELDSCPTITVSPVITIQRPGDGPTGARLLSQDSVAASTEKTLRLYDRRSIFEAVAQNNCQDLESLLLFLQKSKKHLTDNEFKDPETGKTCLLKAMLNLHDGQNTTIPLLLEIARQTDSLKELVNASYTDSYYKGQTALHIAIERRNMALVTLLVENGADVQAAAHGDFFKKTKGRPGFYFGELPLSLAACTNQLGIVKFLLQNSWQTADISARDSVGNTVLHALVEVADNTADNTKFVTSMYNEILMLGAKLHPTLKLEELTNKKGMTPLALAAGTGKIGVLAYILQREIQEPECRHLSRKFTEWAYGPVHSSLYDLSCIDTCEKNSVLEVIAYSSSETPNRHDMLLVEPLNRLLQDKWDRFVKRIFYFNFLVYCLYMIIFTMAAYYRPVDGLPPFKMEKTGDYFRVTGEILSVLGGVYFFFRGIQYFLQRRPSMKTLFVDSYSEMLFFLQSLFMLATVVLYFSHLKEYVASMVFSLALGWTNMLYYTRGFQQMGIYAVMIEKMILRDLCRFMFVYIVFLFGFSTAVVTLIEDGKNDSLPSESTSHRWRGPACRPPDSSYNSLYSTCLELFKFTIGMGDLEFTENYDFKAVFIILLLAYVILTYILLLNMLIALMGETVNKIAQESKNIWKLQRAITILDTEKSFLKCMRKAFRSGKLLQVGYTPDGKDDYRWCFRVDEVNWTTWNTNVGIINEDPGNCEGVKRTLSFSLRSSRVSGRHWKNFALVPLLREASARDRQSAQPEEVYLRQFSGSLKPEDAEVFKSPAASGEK

On to `CCOC(=O)C1=C(c2ccccc2)N=C(C)/C(=C(/O)OCC)C1C(OC)OC` (stereo not given), for which the maximum response (Emax) (commonly the greatest response seen or fitted, relative to the assay's reference) in experiment [1] was 114%. For the same molecule, affinity in experiment [2] was put at a Ki of 15.3 µM. Besides, the outcome in [3], in experiment [4] and in experiment [5] was inactive.
For `CCOC(=O)C1=C(c2ccccc2)N=C(C)/C(=C(/O)SCC)C1CC` (stereo not given), in [6], the EC50 – broadly, the concentration giving half of the maximal effect – came out at 28.1 µM. In addition, the Emax in experiment [1] worked out at 435%. Besides, the outcome in [3], in experiment [4] and in experiment [5] was inactive.
Consider `CCOC(=O)C1=C(c2ccccc2)N=C(C)/C(=C(/O)SCCOC)C1CC` (stereo not given), for which, in experiment [6], the concentration for a half-maximal effect (EC50) turned out to be 21.3 µM. For the same molecule, in [1], the maximal effect (Emax) was found to be 626%. For the same molecule, the Ki (usually a dissociation constant, usually derived from enzyme kinetics or from competition with a known ligand) in experiment [2] is 4.58 µM. For the same molecule, the outcome in experiment [3], in experiment [4] and in [5] was inactive. In addition, in experiment [7], the Activity turned out to be 13%.
For `CCCC1=NC(c2ccccc2)=C(C(=O)OCC)C(CC)/C1=C(\O)SCC` (stereo not given), the Emax in [1] came out at 148%. For the same molecule, in experiment [2], affinity was put at a Ki of 2.09 µM. The result in experiment [3], in experiment [4] and in experiment [5] was inactive.
`CCCC1C(C(=O)OCC)=C(c2ccccc2)N=C(C)/C1=C(/O)SCC` (stereo not given): in experiment [6], the EC50 stood at 22.4 µM. In addition, the figures for the maximum response (Emax) in [1] and in experiment [8] were 364% and 318%, respectively. Further, the outcome in experiment [3], in experiment [4] and in experiment [5] was inactive.
`CCOC(=O)C1=C(c2ccccc2)N=C(C)/C(=C(/O)OCC)C1CC` (stereo not given): in experiment [1], the maximal effect (Emax) was 383%. The result in [3], in experiment [4] and in [5] was inactive.
Regarding `CCOC(=O)C1=C(c2ccccc2)N=C(CC)/C(=C(/O)SCC)C1CC` (stereo not given), in [1], the Emax was determined as 257%. The outcome in [3], in [4] and in experiment [5] was inactive.
Consider `CO/C(O)=C1\C(C)=NC(C)=C([N+](=O)[O-])[C@H]1c1ccccc1C(F)(F)F`, for which the result in [6] and in [9] was inactive.
Consider `COC(=O)C1=C(C)NC(C)=C(C(=O)OCCN(C)Cc2ccccc2)C1c1cccc([N+](=O)[O-])c1` (stereo not given), for which the result in experiment [6] and in experiment [9] was inactive.
On to `CCOC(=O)C1=C(c2cccc(F)c2)NC(C)=C(C(=O)SCC)C1CC` (racemic), for which the EC50 in experiment [6] was found to be 21.8 µM. Further, the Emax in [1] was 446%; in experiment [8] it was 198%. In addition, the outcome in experiment [4] and in [5] was inactive.
For `CCOC(=O)C1=C(C)NC(c2ccc(F)cc2)=C(C(=O)OCC)C1CC` (racemic), the EC50 in experiment [6] stood at 29.2 µM. Besides, the Emax in [1] is 372%; in experiment [8] it was 175%. Further, the result in [4] and in experiment [5] was inactive.
Take `CCOC(=O)C1=C(C)NC(c2cccc(F)c2)=C(C(=O)OCC)C1CC` (racemic): in experiment [6], the concentration giving a half-maximal response (EC50) stood at 26.7 µM. In addition, the Emax in [1] is 403%; in [8], 206%. Besides, the result in experiment [4] and in [5] was inactive.
